Molecules are shown by their SMILES. In brackets after ≈: the same amount, converted by molar mass. Activity calls are given as the source filed them.

Experiment [1] relates to Mus musculus. Put plainly: Antiinflammatory activity in mouse assessed as inhibition of carrageenan-induced increase in paw volume at 200 mg/kg, ip administered 1 hr prior to carrageenan challenge measured after 3 hrs relative to control. The format is functional. As to conditions: route intraperitoneal. The method, boiled down: (§1)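 Mice were fasted 2 h and placed in groups of five. Controls received saline i.p. Phenylbutazone was given at 100 mg/kg i.p., curcumin at 200 mg/kg i.p., and derivatives at 200 mg/kg. After 1 h, 0.1 mL of 1% carrageenan in saline was injected subplantar into the right hind paw. Paw volume was followed by plethysmometer for 3 h, and % inhibition was calculated as (Vc − Vt)/Vc × 100.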

For experiment [2], the system named is Salmonella typhi. The experiment in a line: Antimicrobial activity against Salmonella typhi ATCC 23564 assessed as diameter of inhibition zone at 80 uM after 24 hrs by Kirby -Baur disc diffusion method. The format is functional, Salmonella enterica subsp. enterica serovar Typhi. As to conditions: Salmonella enterica, ATCC 23564, 24 h; read-out: DIZ.
Experiment [3] relates to Staphylococcus aureus. The experiment in a line: Antimicrobial activity against Staphylococcus aureus ATCC 11632 after 24 hrs by broth micro serial dilution method. The format is functional. The note with it: ATCC 11632, 24 h. In outline:
(§2)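 This was broth microdilution in autoclaved Mueller-Hinton broth. 150 µL of compound per well was serially diluted […], and 50 µL of test organism was added. Plates were incubated 24 h at 37 °C and optical density was read.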

The subject of experiment [4] is Pseudomonas aeruginosa. The experiment in a line: Antimicrobial activity against Pseudomonas aeruginosa ATCC 15499 assessed as diameter of inhibition zone at 40 uM after 24 hrs by Kirby -Baur disc diffusion method. The experiment is classed as functional. In outline:
(§3)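 Kirby-Bauer disc diffusion was used. Acetone stocks (160 µM) were serially doubled down to 80, 40 and 20 µM. 4 µL of each went onto 5 mm sterile paper discs, which were dried 30 min at 50 °C. Inoculum was 1.5 × 10⁸ CFU/mL diluted to 3 × 10² CFU/mL, and 50 µL was spread on Mueller-Hinton agar. After 24 h at 37 °C the inhibition-zone diameter was measured. Ciprofloxacin served as positive control.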
Background: In agar diffusion tests the substance spreads into inoculated agar from a disc or well.

Experiment [5] relates to Salmonella typhi. The experiment in a line: Antimicrobial activity against Salmonella typhi ATCC 23564 after 24 hrs by broth micro serial dilution method. As to conditions: Salmonella enterica, ATCC 23564, 24 h. The experiment is classed as functional, Salmonella enterica subsp. enterica serovar Typhi.
Experiment [6] deals with Trichoderma viride. Put plainly: Antifungal activity against Trichoderma viride MTCC 1107 assessed as zone of inhibition at 80 uM after 48 hrs by disc diffusion method. The format is functional. As to conditions: MTCC 1107, 48 h, read-out: IZ. The method, boiled down:
(§4)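 Spores from 4-day potato dextrose agar cultures, suspended in sterile water at 1.5 × 10⁵ CFU/mL. 0.2 mL was spread on potato dextrose agar. 5 mm filter-paper discs soaked with test compound were laid on the lawn. Incubation was 48 h at 28 °C, then the inhibition zone was measured in mm. Fluconazole was the positive control and acetone the negative control.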

In experiment [7] the test system is Curvularia lunata. Put plainly: Antifungal activity against Curvularia lunata MTCC 581 assessed as zone of inhibition at 20 uM after 48 hrs by disc diffusion method. The format is functional. In outline:
as §4

In experiment [8] the test system is Escherichia coli. Put plainly: Antimicrobial activity against Escherichia coli ATCC 35218 assessed as diameter of inhibition zone at 40 uM after 24 hrs by Kirby -Baur disc diffusion method. The experiment is classed as functional. The method, boiled down:
as §3

Experiment [9] concerns Escherichia coli. The experiment in a line: Antimicrobial activity against Escherichia coli ATCC 35218 after 24 hrs by broth micro serial dilution method. The format is functional. The note with it: ATCC 35218, 24 h. The method, boiled down: as §2
Experiment [10] deals with Escherichia coli. The experiment in a line: Antimicrobial activity against Escherichia coli ATCC 35218 assessed as diameter of inhibition zone at 20 uM after 24 hrs by Kirby -Baur disc diffusion method. The format is functional. In outline:
as §3

Experiment [11] deals with Aspergillus niger. The experiment in a line: Antifungal activity against Aspergillus niger MTCC 1108 after 48 hrs. The experiment is classed as functional.
Experiment [12] has as its system Salmonella typhi. The experiment in a line: Antimicrobial activity against Salmonella typhi ATCC 23564 assessed as diameter of inhibition zone at 40 uM after 24 hrs by Kirby -Baur disc diffusion method. The format is functional, Salmonella enterica subsp. enterica serovar Typhi. As to conditions: Salmonella enterica, ATCC 23564, 24 h; read-out: DIZ.
Experiment [13] has as its system Bacillus cereus. Put plainly: Antimicrobial activity against Bacillus cereus MTCC 7350 assessed as diameter of inhibition zone at 80 uM after 24 hrs by Kirby -Baur disc diffusion method. The format is functional. The note with it: MTCC 7350, 24 h, read-out: DIZ. In outline: as §3
The test system of experiment [14] is Trichoderma viride. Put plainly: Antifungal activity against Trichoderma viride MTCC 1107 assessed as zone of inhibition at 20 uM after 48 hrs by disc diffusion method. The experiment is classed as functional. The method, boiled down:
as §4

For experiment [15], the system named is Aspergillus flavus. The experiment in a line: Antifungal activity against Aspergillus flavus MTCC 1021 assessed as zone of inhibition at 80 uM after 48 hrs by disc diffusion method. The experiment is classed as functional. In outline:
as §4

Experiment [16] has as its system Aspergillus niger. Put plainly: Antifungal activity against Aspergillus niger MTCC 1108 assessed as zone of inhibition at 80 uM after 48 hrs by disc diffusion method. The format is functional. In outline:
as §4

For experiment [17], the system named is Trichoderma viride. Put plainly: Antifungal activity against Trichoderma viride MTCC 1107 after 48 hrs. The experiment is classed as functional. As to conditions: MTCC 1107, 48 h.
Experiment [18] concerns Pseudomonas aeruginosa. Put plainly: Antimicrobial activity against Pseudomonas aeruginosa ATCC 15499 after 24 hrs by broth micro serial dilution method. The format is functional. The note with it: ATCC 15499, 24 h. The method, boiled down:
as §2

Experiment [19] deals with Aspergillus flavus. The experiment in a line: Antifungal activity against Aspergillus flavus MTCC 1021 after 48 hrs. The format is functional.
In experiment [20] the test system is Pseudomonas aeruginosa. Put plainly: Antimicrobial activity against Pseudomonas aeruginosa ATCC 15499 assessed as diameter of inhibition zone at 80 uM after 24 hrs by Kirby -Baur disc diffusion method. The note with it: ATCC 15499, 24 h, read-out: DIZ. The experiment is classed as functional. In outline: as §3
For experiment [21], the system named is Salmonella typhi. The experiment in a line: Antimicrobial activity against Salmonella typhi ATCC 23564 assessed as diameter of inhibition zone at 20 uM after 24 hrs by Kirby -Baur disc diffusion method. The experiment is classed as functional. As to conditions: Salmonella enterica subsp. enterica serovar Typhi.
In experiment [22] the test system is Pseudomonas aeruginosa. The experiment in a line: Antimicrobial activity against Pseudomonas aeruginosa ATCC 15499 assessed as diameter of inhibition zone at 20 uM after 24 hrs by Kirby -Baur disc diffusion method. The format is functional. In outline: as §3
The subject of experiment [23] is Curvularia lunata. The experiment in a line: Antifungal activity against Curvularia lunata MTCC 581 assessed as zone of inhibition at 80 uM after 48 hrs by disc diffusion method. The format is functional. As to conditions: MTCC 581, 48 h, read-out: IZ. The method, boiled down: as §4
The subject of experiment [24] is Staphylococcus aureus. Put plainly: Antimicrobial activity against Staphylococcus aureus ATCC 11632 assessed as diameter of inhibition zone at 80 uM after 24 hrs by Kirby -Baur disc diffusion method. The format is functional. The method, boiled down:
as §3

The subject of experiment [25] is Bacillus cereus. Put plainly: Antimicrobial activity against Bacillus cereus MTCC 7350 after 24 hrs by broth micro serial dilution method. The format is functional. As to conditions: MTCC 7350, 24 h. In outline: as §2
Experiment [26] relates to Curvularia lunata. Put plainly: Antifungal activity against Curvularia lunata MTCC 581 assessed as zone of inhibition at 40 uM after 48 hrs by disc diffusion method. The format is functional. The note with it: MTCC 581, 48 h, read-out: IZ. In outline:
as §4

Experiment [27] concerns Curvularia lunata. Put plainly: Antifungal activity against Curvularia lunata MTCC 581 after 48 hrs. The format is functional. The note with it: MTCC 581, 48 h.
Experiment [28] relates to Escherichia coli. Put plainly: Antimicrobial activity against Escherichia coli ATCC 35218 assessed as diameter of inhibition zone at 80 uM after 24 hrs by Kirby -Baur disc diffusion method. The format is functional. As to conditions: ATCC 35218, 24 h, read-out: DIZ. The method, boiled down:
as §3

The test system of experiment [29] is Trichoderma viride. The experiment in a line: Antifungal activity against Trichoderma viride MTCC 1107 assessed as zone of inhibition at 40 uM after 48 hrs by disc diffusion method. The format is functional. The method, boiled down:
as §4

Experiment [30] relates to Mus musculus. Put plainly: Antiinflammatory activity in mouse assessed as inhibition of carrageenan-induced increase in paw volume at 100 mg/kg, ip administered 1 hr prior to carrageenan challenge measured after 3 hrs relative to control. The experiment is classed as functional. The note with it: route intraperitoneal. The method, boiled down: as §1
(In general: Carrageenan injected into the paw causes an acute inflammation.)

Broadly, the inhibition in vivo is the change of the read-out against control, counted positive when it falls. As usually defined, the MIC is the smallest concentration in the dilution series that meets the test's criterion for growth inhibition. For `COc1cc(/C=C/C(=O)CC(=O)/C=C/c2ccc(O)c(OC)c2)ccc1O` [CURCUMIN], the inhibition in vivo at 200 mg/kg in the experiment with Mus musculus [1] amounted to 12.9%. The zone of inhibition at 80 µM with Salmonella typhi [2] came out at 11 mm; with Trichoderma viride [6], 9 mm; in the experiment on Bacillus cereus [13] it was 9 mm; in the experiment with Pseudomonas aeruginosa [20], 11 mm; in the experiment on Curvularia lunata [23], 11 mm; with Escherichia coli [28], 12 mm. Besides, the MIC was 80 µM (≈ 29.5 µg/mL) against Staphylococcus aureus [3]; above 80 µM against Salmonella typhi [5]; above 80 µM in the experiment with Escherichia coli [9]; above 80 µM against Trichoderma viride [17]; above 80 µM in the experiment with Pseudomonas aeruginosa [18]; above 80 µM with Bacillus cereus [25]. In addition, in the experiment on Curvularia lunata [27], the minimal inhibitory concentration (MIC) was above 80 µM. Moreover, the “diameter of the inhibition zone (DIZ)” value in the experiment on Pseudomonas aeruginosa [4], with Escherichia coli [8], in the experiment on Escherichia coli [10], with Salmonella typhi [21], in the experiment with Pseudomonas aeruginosa [22] and in the experiment on Staphylococcus aureus [24] was “inactive” each time. For the same compound, the “inhibition zone (IZ)” value in the experiment on Curvularia lunata [7], in the experiment on Trichoderma viride [14], in the experiment with Aspergillus flavus [15], in the experiment on Aspergillus niger [16] and with Trichoderma viride [29] was “inactive” in each case. Moreover, the MIC result in the experiment on Aspergillus niger [11] and in the experiment on Aspergillus flavus [19] was “inactive” in each case. The zone of inhibition at 40 µM in the experiment on Salmonella typhi [12] and in the experiment on Curvularia lunata [26] was 9 mm in each case.

As for `CCCCC1C(=O)N(c2ccccc2)N(c2ccccc2)C1=O` [PHENYLBUTAZONE], the inhibition in vivo at 100 mg/kg in the experiment on Mus musculus [30] was 70.9%.
